# EWS-Fli inh: EWS/Fli transcriptional activity inhibition; 350,000 compounds, 0.67% hits; AID 651661; inhibition, % at 12.6 µM; A673 NR0B1-luciferase reporter, viability-normalised;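 active = mean inhibition of at least 50% after viability correction, with every replicate also passing that limit; inconclusive = mean reaches 50% but only one of two replicates passes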;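 also: firefly luciferase signal divided by Alamar Blue viability fluorescence both relative to DMSO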
# MLL AF4-AF9 inh: blocks AF4 peptide binding to human AF9. 350,000 compounds, 0.47% hits. AID 651704. inhibition, % at 10 µM. AlphaScreen, biotin-AF4 peptide binding to FLAG-AF9;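 active = every replicate reaching a set inhibition limit, whatever the replicate mean, cut at about 25% in these data; inconclusive = mean inhibition reaches that limit but some replicates miss it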;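 also: 0% = plate neutral control median and 100% = total signal loss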
# Target sequence (P42568 whole entry, looked up): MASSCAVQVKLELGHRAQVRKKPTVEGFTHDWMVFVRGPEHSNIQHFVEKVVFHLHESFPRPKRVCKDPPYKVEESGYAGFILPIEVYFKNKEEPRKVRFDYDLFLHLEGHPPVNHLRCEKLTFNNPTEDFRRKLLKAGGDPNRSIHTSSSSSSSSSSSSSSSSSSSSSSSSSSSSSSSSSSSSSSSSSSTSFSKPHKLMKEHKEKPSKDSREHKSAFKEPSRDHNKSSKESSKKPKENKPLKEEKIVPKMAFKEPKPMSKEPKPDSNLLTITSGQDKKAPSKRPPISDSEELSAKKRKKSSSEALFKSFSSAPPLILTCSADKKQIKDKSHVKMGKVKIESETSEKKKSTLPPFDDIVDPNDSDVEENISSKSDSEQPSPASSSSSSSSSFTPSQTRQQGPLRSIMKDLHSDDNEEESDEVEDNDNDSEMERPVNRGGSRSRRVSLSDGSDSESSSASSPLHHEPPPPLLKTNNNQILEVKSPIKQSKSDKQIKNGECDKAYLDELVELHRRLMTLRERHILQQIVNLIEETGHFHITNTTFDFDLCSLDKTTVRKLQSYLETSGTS
# PGC1a acetyl inh: modulators of PGC1a acetylation; U2OS PGC1a acetylation, AlphaScreen anti-acetyl-lysine; with virally co-expressed GCN5 acetyltransferase; inhibition, % at 15.6 µM; 350,000 compounds, 0.17% hits; AID 651687;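 active = every replicate shows inhibition of at least 40%; inconclusive = mean inhibition at least 40% but some replicate below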;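 also: 0% = neutral control wells and 100% = positive control wells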
# Xi reactivation: activators of X-chromosome reactivation in mouse fibroblasts; XiGFP mouse fibroblasts, % GFP-positive cells imaging, 3 d; cells co-treated with 5-aza-dC sensitizer; scaled so ellipticine positive control = 100%; activation, % at 7.58 µM; 360,000 compounds, 0.055% hits; AID 743238;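 active = mean normalized replicate activation at least 10% and every replicate at or above 10%; inconclusive = only one of the two criteria met; inactive = mean below 10% and not all replicates reach 10%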;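 also: 0% = median of on-plate neutral control wells and 100% = ellipticine 6 µM median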
#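 System: XiGFP fibroblasts, SV40-immortalized. Medium: DMEM plus 5-aza-dC sensitizer. Doses: single point. Timing: 3 d treatment, 15 min room-temperature fixation. Control set: ellipticine 6 µM.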
# PAX8 inh HTS: inhibitors of PAX8 transcriptional activity in RMG-I cells; RMG-I TPO-luciferase reporter, SteadyGlo, 24 h; inhibition, % at 12.6 µM; 360,000 compounds, 1.2% hits;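 active = mean replicate inhibition at least 60% with every replicate also reaching 60%; inconclusive = only one of the two criteria is met; inactive = mean below 60% and not all replicates reaching 60%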;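 also: luciferase light reporting Pax8 driven TPO promoter activity; plate controls were median of neutral control wells for no effect and mitoxantrone controls for full effect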
# GSIS activator: primary screen for activators of insulin secretion dependent on glucose, INS-1E cells, GLuc reporter luminescence; INS-1E GLuc reporter insulin secretion, 2-3 h; activation, % at 16.6 µM; 370,000 compounds, 0.61% hits; AID 743287;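 active = lowest replicate activation of at least 40%, so every replicate reaches that level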;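 also: 0% = median of neutral control wells and 100% = median of IBMX positive control wells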
# * marks the source's active call; other numbers are inactive results; u = inconclusive; x = no result shown; ! = not confirmed by another sample. An excerpt weighted towards active compounds, which were near 2.1% of everything screened.
SMILES,EWS-Fli inh,MLL AF4-AF9 inh,PGC1a acetyl inh,Xi reactivation,PAX8 inh HTS,GSIS activator
CN(CCCC(=O)O)c1ccc(N=Nc2ccc([N+](=O)[O-])cc2)cc1,-110,38*,x,0,-93,-3
CCNC(=O)[C@@H]1[C@@H](CO)[C@@H]2Cn3c(ccc(-c4ccccc4)c3=O)[C@@H]2N1C(=O)C1CCC1,-5,-3,x,2,x,8
O=C(Nc1cccc(F)c1)N1CCCCN2[C@@H](CO)[C@@H](c3ccc(C#Cc4ccccc4)cc3)[C@@H]2C1,76*,12,3,6,116*,-1
Cc1ccc(-c2csc(Cc3nc(-c4cc5ccccc5oc4=O)cs3)n2)cc1,5,8,6,x,x,30
COC(=O)C[C@@H]1CC[C@@H]2[C@H](COC[C@@H](O)CN2S(=O)(=O)c2ccccc2C)O1,-4,1,-2,0,0,35
COc1ccc(C2CC(c3cccs3)=NN2C(=O)CCl)cc1OC (centres undefined),58*,3,x,0,-3,-32
C[C@@H]1CCCCO[C@H](CN(C)Cc2ccncc2)[C@H](C)CN([C@@H](C)CO)C(=O)c2cc(NC(=O)c3ccccc3)ccc2O1,58*,3,5,0,70*,-7
O=C(NC1Cc2ccccc2C1)[C@@H]1[C@@H](CO)[C@@H]2Cn3c(ccc(C4=CCCCC4)c3=O)[C@@H]2N1CC1CC1,x,5,1,0,4,-14
C[C@H](CO)N1C[C@H](C)[C@@H](CN(C)Cc2ccncc2)Oc2ccc(NC(=O)Nc3ccc(C(F)(F)F)cc3)cc2CC1=O,x,4,-30,1,90*,4
COc1cccc2c1C1COC3C4CC(C(=O)O)C(C(C2)N13)N4C (centres undefined),72*,-2,-2,0,x,15
O=C(CCN1CCOCC1)c1ccccc1,7,-3,x,x,x,105*
CO[C@H]1CN(C)C(=O)c2ccc(NC(=O)c3cc(C)on3)cc2OC[C@H](C)N(C(C)=O)C[C@H]1C,1,0,4,0,x,2
CC(C)(C)c1ccc(OCC(=O)Nc2ccc(-c3nc4cccnc4o3)cc2)cc1,x,x,3,x,x,106*
COc1cc(C=CC(=O)c2ccccc2)cc(OC)c1OC,-4,7,x,1,22,-28
COc1ccc(N=Cc2c(O)n(-c3cccc(C)n3)c(=O)c3ccccc23)cc1,x,x,1,0,17,9
O=C(C[C@@H]1C[C@@H]2c3cc(NC(=O)Nc4ccc(C(F)(F)F)cc4)ccc3O[C@@H]2[C@@H](CO)O1)NCc1ccc(Cl)cc1,-2,-4,-8,0,20,15
CCOc1ccc(NC(=O)[C@@H](NC(=O)OCc2ccccc2)[C@@H](C)CC)cc1,x,x,x,0,8,49*
O=C(NCc1ccccc1)C1=C[C@@H](c2csc3ccccc23)C[C@@H](OCCCCO)O1,34,-14,x,0,77*,0
CCS(=O)(=O)Nc1ccc2c(c1)C(=O)N(C)C[C@@H](OC)[C@H](C)CN(Cc1nccs1)[C@H](C)CO2,1,-1,3,0,x,2
C[C@@H]1CN([C@H](C)CO)C(=O)c2cc(C3=CCCCC3)cnc2O[C@@H]1CN(C)C(=O)c1cccnc1,5,-2,0,0,x,-1
C[C@@H]1CCCCO[C@H](CN(C)Cc2ccc(C(F)(F)F)cc2)[C@H](C)CN([C@H](C)CO)C(=O)c2cc(NC(=O)Nc3ccc(C(F)(F)F)cc3)ccc2O1,-13,x,8,0,-9,11
CC(=O)Nc1nc(NCc2ccccc2Cl)n(-c2ccccc2)n1,2,0,-2,0,2,77*
COc1ccc2c3c(n(C)c2c1)[C@H](CO)NCC31CN(Cc2ccccc2F)C1,-1,54*,-5,0,x,26
C[C@H]1CN([C@@H](C)CO)S(=O)(=O)c2ccc(C3=CCCCC3)cc2O[C@@H]1CN(C)Cc1ccccn1,65*,18,-20,2,58,-24
COc1ccc(C(=O)NNC(=O)c2ccccn2)cc1,62*,-2,x,0,104*,13
SMILES,EWS-Fli inh,MLL AF4-AF9 inh,PGC1a acetyl inh,Xi reactivation,PAX8 inh HTS,GSIS activator
CC(=O)Nc1cccc2c1C(=O)N(c1cccc(OC(C)=O)c1)C2=O,12,-2,x,0,11,7
CN1C(=O)c2cc(NC(=O)c3ccccc3Cl)ccc2OC[C@@H]2O[C@H](CC(=O)O)CC[C@@H]21,1,-5,2,0,-11,2
CCN(CC(=O)Nc1c(F)cccc1F)C(=O)c1cc(S(=O)(=O)N2CCOCC2)ccc1N1CCCC1,0,-7,8,0,72*,-3
CCS(=O)(=O)N1Cc2cc(C(=O)O)nc(-c3cccc(-c4ccc(C#N)cc4)c3)c2[C@H]1CCO,x,-6,5,0,8,0
O=C(Nc1ccc2c(c1)OCO2)C1Cc2c(-c3ccc4c(c3)OCO4)ccnc2O1 (centres undefined),53*,-4,-5,0,30,x
C/C=C/Cn1c(N2CCCCCC2)nc2c1c(=O)[nH]c(=O)n2C,x,x,-4,x,x,62*
O=C(CN1C(=O)c2ccccc2S1(=O)=O)c1ccc(OC(F)F)cc1,x,x,-1,x,x,x
C=CCN1C(=O)[C@]2(O[C@H](CCn3cc(CCO)nn3)[C@@H]([Si](C)(C)c3ccc(OC)cc3)[C@@H]2C)c2cc(N3C(=O)c4cccc5cccc3c45)ccc21,36,5,x,x,97*,x
C[C@@H]1CN([C@@H](C)CO)C(=O)c2cc(NC(=O)Cc3ccccc3)ccc2O[C@@H](C)CCCCO[C@@H]1CN(C)Cc1ccc(C(F)(F)F)cc1,8,0,-17,0,97*,-16
C[C@@H]1CN([C@@H](C)CO)C(=O)c2c(c3ccccc3n2C)-c2ccccc2CO[C@@H]1CN(C)Cc1ccc2c(c1)OCO2,5,5,-22,0,12,5
COc1ccccc1NC(=O)N(C)C[C@@H]1Oc2ncc(C#CC(C)C)cc2C(=O)N([C@H](C)CO)C[C@H]1C,0,x,-3,-1,1,-10
CC(C)NC(=O)N(C)C[C@H]1OCCCC[C@@H](C)Oc2ccc(NS(=O)(=O)c3ccc(Cl)cc3)cc2C(=O)N([C@@H](C)CO)C[C@@H]1C,3,-2,-8,0,4,-7
C[C@H](CO)N1C[C@H](C)[C@@H](CN(C)Cc2ccccc2F)Oc2ncc(Br)cc2C1=O,4,2,64*!,0,-16,3
CN(C)c1ccc(C(CNS(=O)(=O)c2ccc3ccccc3c2)c2c[nH]c3ccccc23)cc1 (centres undefined),x,x,x,0,14,-35
C[C@H](CO)N1C[C@H](C)[C@@H](CN(C)C(=O)c2ccccc2)OCCCC[C@H](C)Oc2ccc(N(C)C)cc2C1=O,3,x,0,0,-24,4
Cc1cc(C)cc(NS(=O)(=O)c2ccc(-c3cnc(C4CC4)o3)cc2)c1,x,2,-15,0,75*,-1
c1ccc(CSc2nnc(Cc3ccccc3)o2)cc1,-54,-3,x,0,-84,-7
C[C@@H]1CN([C@H](C)CO)C(=O)Cc2cc(NS(=O)(=O)c3ccccc3)ccc2O[C@H]1CN(C)C(=O)Nc1cccc2ccccc12,-4,-2,8,0,-24,13
COc1ccc(CCNC(=O)COC(=O)C2CC2C)cc1OC (centres undefined),-1,-1,-1,0,-2,57*

# Bioassay records: PubChem BioAssay, Broad Institute
